RGS4 block: inhibitors of human RGS4; B-score at 10 µM; 0.45% of 310,000 active; HEK293 M3R/RGS4 inducible, Fluo-4 calcium flux; stronger effect = higher value; triggered by carbachol at its EC20;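 active = B-score, a plate-corrected calcium signal, over three deviations above library mean, with baseline fluorescence within five deviations of library mean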;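 also: RGS4 expression induced by doxycycline in cells with stable M3 receptor; B-score is computed from the integrated fluorescence ratio over baseline after carbachol; higher B-score means a larger calcium signal and so more RGS4 inhibition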
Target sequence (P49798 whole entry, looked up): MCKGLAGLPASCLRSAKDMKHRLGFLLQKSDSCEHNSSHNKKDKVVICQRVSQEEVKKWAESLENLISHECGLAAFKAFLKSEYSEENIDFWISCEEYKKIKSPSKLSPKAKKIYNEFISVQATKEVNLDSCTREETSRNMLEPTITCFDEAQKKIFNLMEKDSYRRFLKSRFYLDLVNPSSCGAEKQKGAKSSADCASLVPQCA
RGS4 act: potentiators or activators of RGS4. B-score at 10 µM. HEK293 M3R/inducible RGS4, carbachol calcium flux Fluo4; stronger effect = lower value. 0.92% of 310,000 active;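 active = B-score of the integrated calcium signal more than 4 SD below the library mean, with starting fluorescence not abnormally high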;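 also: negative B-score means reduced calcium response which marks RGS4 activation or potentiation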
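Material: M3R-expressing HEK293 line, RGS4 induced by doxycycline | Schedule: Overnight RGS4 induction, 30 min dye load 37 °C, 20 min compound RT | Measured by: Fluo4 fluorescence kinetic imaging of calcium | Read-out: Integrated calcium ratio converted to B score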
MrgX1 ag: agonists of human MrgX1 receptor; Q96LB2; MrgX1-HEK293 cells, Fluo-4 calcium fluorescence, agonist mode; stronger effect = higher value; B-score at 10 µM; 0.44% of 310,000 active; AID 588627;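 active = calcium response B-score plate-corrected fluorescence ratio at least 3 library SD, with starting fluorescence B-score inside 5 SD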
Target sequence (Q96LB2 whole entry, looked up): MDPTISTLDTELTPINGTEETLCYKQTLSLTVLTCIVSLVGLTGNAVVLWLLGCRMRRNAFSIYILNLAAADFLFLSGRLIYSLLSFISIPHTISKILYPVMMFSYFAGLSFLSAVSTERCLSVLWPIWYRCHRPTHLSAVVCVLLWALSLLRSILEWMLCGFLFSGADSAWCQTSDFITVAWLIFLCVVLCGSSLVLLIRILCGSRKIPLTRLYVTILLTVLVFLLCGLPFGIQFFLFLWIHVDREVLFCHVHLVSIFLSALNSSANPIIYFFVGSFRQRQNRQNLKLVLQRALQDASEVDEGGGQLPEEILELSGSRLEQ
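Test system: HEK293 cells stably expressing human MrgX1 receptor; Input: fifteen thousand cells per well; Dosing: compound delivered in addition one of three; Schedule: overnight seeding, then 1 h dark dye loading; Technique: Fluo-4 NW calcium fluorescence; Measure: B-scored fluorescence response ratio; Controls: positive and negative controls per plate.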
MrgX1 antag: blocks BAM8-22 activation of human MrgX1 receptor; 1.3% of 310,000 active; Q96LB2; AID 588676; B-score at 10 µM; MRGX1-HEK293 calcium flux, Fluo-4, BAM8-22 antagonism; stronger effect = lower value;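 active = calcium-response B-score plate-corrected more than 3 library SD below zero, starting fluorescence within 5 deviations, no agonist response on first addition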;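 also: peak minus trough fluorescence over baseline after final BAM8-22 challenge near maximal dose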
MrgX1 allo act: allosterically activates human MrgX1 receptor signaling; 0.63% of 310,000 active; MrgX1-HEK293, Fluo-4 calcium flux, FDSS; stronger effect = higher value; B-score at 10 µM; AID 588675; Q96LB2;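 active = plate-corrected calcium response at least 3 library SD above typical, normal starting fluorescence, not activating the receptor alone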;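 also: compound read alongside a low EC10 to EC30 dose of BAM8-22 agonist; peak minus trough fluorescence over baseline measured at the second addition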
RGS4 block valid: RGS4 inhibitor validation; shares compounds with RGS4 block; HEK293 M3R/RGS4, carbachol calcium Fluo-4 fluorescence; carbachol added at its EC20; 0 = buffer wells, 100 = carbachol control; calcium response, % at 10 µM; 65% of 1,700 active; AID 492999;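 active = duplicate-averaged calcium response above the buffer-only control mean plus 5 SD of those controls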;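 also: integrated fluorescence ratio F max minus min over baseline F0; higher response in RGS4-induced cells means RGS4 inhibition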
M3R Ca ctr: non-induced cell nonspecific activity of RGS4 inhibitors; shares compounds with RGS4 block; HEK293 M3R non-induced, carbachol calcium Fluo-4; submaximal (EC20) carbachol stimulus; buffer wells 0%, carbachol control wells 100%; activity (percent), % at 10 µM; 20% of 1,900 active; call rule not given here;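 also: RGS4 induction absent so cells express M3R without RGS4; higher means more calcium signal and flags a non-specific hit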
M3R basal Ca ctr: second counter-screen for RGS4 inhibitors: non-induced cells without carbachol | shares compounds with RGS4 block | 22% of 1,900 active | HEK293 M3R/RGS4 non-induced, Fluo-4 calcium, no carbachol; normalised: buffer wells 0%, carbachol wells 100% | calcium response (agonist-mode artifact), % at 10 µM;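 active = duplicate-averaged calcium rise in uninduced cells above buffer wells' mean plus 5 SD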
Of the large screens only hits and unclear results are named; the others gave an inactive call (follow-up assays come after a bar, where shown). A selection: hits, their analogues and other compounds. The true share with any hit is near 3.5%.

CCCCn1c(/N=C/c2c[nH]c3ccccc23)nc2ccccc21	none | M3R Ca ctr inactive | M3R basal Ca ctr inactive
CCCOC(=O)Cn1cnc2scc(-c3ccc(C)cc3)c2c1=O	none
O=C(/C=C/c1cccc([N+](=O)[O-])c1)n1cnc2ccccc21	RGS4 block 7.92 (no result: MrgX1 ag, MrgX1 antag, MrgX1 allo act) | RGS4 block valid 19.0% | M3R Ca ctr inactive | M3R basal Ca ctr inactive
COc1ccccc1-n1c(SCC(N)=O)nc2sc3c(c2c1=O)CCC3	none
CC(=O)Nc1cccc(C(=O)/C=C/c2ccc(C)cc2)c1	none | RGS4 block valid inactive | M3R Ca ctr inactive | M3R basal Ca ctr inactive
Clc1ccc2[nH]c3c(c2c1)CCc1cn[nH]c1-3	RGS4 block 11 | RGS4 block valid 75% | M3R Ca ctr 40% | M3R basal Ca ctr 27%
CC(C)Sc1cc(N2CCOCC2)nc(-c2ccc(Cl)cc2)n1	RGS4 block 5.2 | RGS4 block valid 12% | M3R Ca ctr 28% | M3R basal Ca ctr inactive
Cc1ccc(OCC(=O)N/N=C/c2cn(C)c3ccccc23)cc1	none | M3R Ca ctr inactive | M3R basal Ca ctr inactive
COc1ccc(C(CNC(=O)C(=O)Nc2ccc3c(c2)OCCO3)N2CCN(C)CC2)cc1 (stereo not given)	none
Cc1nc2ccccc2c2c1CC(C(C)(Cl)Br)O2 (stereo not given)	none
COc1ccc(NC(=O)c2c(NC(=O)CCC(=O)O)sc3c2CCCCC3)cc1	none | RGS4 block valid inactive | M3R Ca ctr inactive | M3R basal Ca ctr inactive
CCN(CC)c1ccc(N2C(=O)/C(=C\c3cccnc3)SC2=S)cc1	RGS4 block 7.3 | RGS4 block valid inactive | M3R Ca ctr inactive | M3R basal Ca ctr inactive
COc1ccc(N2CCN(C(=O)C3CCC(Cn4c(=S)[nH]c5ccccc5c4=O)CC3)CC2)cc1 (stereo not given)	none | M3R Ca ctr inactive | M3R basal Ca ctr inactive
Cc1cc(NC(=O)C(C)C)ncc1NC(=O)Cc1ccccc1	none
c1cc2c(cc1OCCNC1CCCC1)CCC2	none
O=C(N/N=C/c1ccccc1Cl)c1ccncc1	none
COc1ccc(/C(C)=N/NC(=O)Cn2nc([N+](=O)[O-])cc2C)cc1	none
Cc1ccc(Cn2c(=N)n(CC(=O)c3ccccc3)c3ccccc32)cc1	RGS4 block 5.3 | RGS4 block valid 24% | M3R Ca ctr 34% | M3R basal Ca ctr 31%
CCOC(=O)COc1ccccc1/C=C\[N+](=O)[O-]	RGS4 block 19.1 | RGS4 block valid 69.5% | M3R Ca ctr inactive | M3R basal Ca ctr 11.0%
COc1ccc(CCNC(=O)CCC(=O)Nc2nnc(C(C)C)s2)cc1OC	none
CC(=O)N(C1CC(C)C(C#N)(C#N)C1(C#N)C#N)N(C)C (stereo not given)	RGS4 block 28 | RGS4 block valid 62% | M3R Ca ctr inactive | M3R basal Ca ctr 9.0%
CCOC(=O)[C@@H]1[C@H]2COc3ccccc3[C@@H]2N2C(=O)N(c3ccc(Cl)cc3)C(=O)[C@]12C	none | RGS4 block valid inactive | M3R Ca ctr inactive | M3R basal Ca ctr inactive
CCn1nc(NS(=O)(=O)c2ccc(F)cc2)c2cc3cccc(C)c3nc21	none | RGS4 block valid inactive | M3R Ca ctr inactive | M3R basal Ca ctr inactive
CC(NC(=O)C1CSC2(C)CCC(=O)N12)c1ccccc1Cl (stereo not given)	none
COc1ccc(-c2sc3ccccc3c2C#CCCO)cc1	RGS4 block 4.9 | RGS4 block valid 9.0% | M3R Ca ctr inactive | M3R basal Ca ctr inactive
Brc1ccc(OCCCCN2CCCCC2)cc1	none
O=C(Nc1cccc(Cl)c1)Nc1nnc(CC2=CCCCC2)s1	RGS4 block 10.1 | RGS4 block valid 5.5% | M3R Ca ctr inactive | M3R basal Ca ctr inactive
O=C(O)c1ccccc1-c1ccc(/C=C2\SC(=O)N(c3ccccc3)C2=O)o1	none
Cc1ccc(Nc2nc(N)c3ccccc3n2)cc1C	none | RGS4 block valid inactive | M3R Ca ctr inactive | M3R basal Ca ctr inactive
O=C1/C(=C\c2cccc(O)c2)SC(=S)N1Cc1ccccc1	none | RGS4 block valid inactive | M3R Ca ctr inactive | M3R basal Ca ctr inactive
Cc1cc2cc(C(c3nnnn3Cc3ccccc3)N3CCc4ccccc43)c(=O)[nH]c2cc1C (stereo not given)	none | M3R Ca ctr inactive | M3R basal Ca ctr 7.0%
Cn1c(OCc2ccco2)nc2c1c(=O)n(Cc1ccc(Cl)c(Cl)c1)c(=O)n2C	RGS4 block 5.94 | RGS4 block valid 6.5% | M3R Ca ctr inactive | M3R basal Ca ctr inactive
Cc1ccc(NS(=O)(=O)c2c(C(=O)N3CCOCC3)c(C)n(C)c2C)cc1C	none
Cc1c[n+](CC(=O)c2ccccc2)c(C)cn1	none
Oc1ccc(N=Nc2ccccc2)o1	RGS4 block 4.9 | RGS4 block valid 7.5% | M3R Ca ctr inactive | M3R basal Ca ctr inactive
Cc1ccc(C(=O)/C=C\C(=O)c2ccc(C)cc2)cc1	none | RGS4 block valid inactive | M3R Ca ctr inactive | M3R basal Ca ctr inactive
CC(=O)Nc1cc(Cl)c(N=Cc2ccc(O)cc2O)cc1Cl	RGS4 block 8.1 | RGS4 block valid 16% | M3R Ca ctr 29% | M3R basal Ca ctr inactive
Cc1ccc(C(C[N+](=O)[O-])Sc2ccc(N)cc2)cc1 (stereo not given)	RGS4 block 14.2, MrgX1 ag 32.9 | RGS4 block valid 28.0% | M3R Ca ctr inactive | M3R basal Ca ctr inactive
CC1=NN(c2ccc(C)c(C)c2)C(=O)C1C(c1cccc(O)c1)C1C(=O)N(c2ccc(C)c(C)c2)N=C1C (stereo not given)	RGS4 block 15 | RGS4 block valid 14% | M3R Ca ctr inactive | M3R basal Ca ctr inactive
Cc1ccc(NC(=O)c2c(C)nc(Nc3nc4ccccc4o3)nc2C)cc1	none | M3R Ca ctr inactive | M3R basal Ca ctr inactive
CN(CCCC(=O)Nc1ccc(Br)cc1F)S(=O)(=O)c1ccccc1	none
COC(=O)CN1C(=O)CC(C)(C)Sc2ccccc21	none
CC(c1ccccc1)N1C(=O)/C(=C/c2ccncc2)SC1=S (stereo not given)	RGS4 block 7 | RGS4 block valid 6.5% | M3R Ca ctr 34% | M3R basal Ca ctr inactive
Cc1cc(/C=C(\C#N)C(=O)N2CCCCC2)cc(C)c1O	none
Cc1ccc2nc(-c3ccc(N)cc3)sc2c1	RGS4 block 5.61 | RGS4 block valid 16.0% | M3R Ca ctr inactive | M3R basal Ca ctr inactive
O=C(CN1CCc2ccccc2C1)Nc1ccccc1C(F)(F)F	none
CC(=O)NCc1ccc(C(=O)CCl)s1	none
O=C(CN1C(=O)CSc2ccc(S(=O)(=O)N3CCOCC3)cc21)NCCCN1CCc2ccccc2C1	none
Cc1ccc(C)c(/C=C/C(=O)c2ccccc(=O)c2O)c1	RGS4 block 7.5 | RGS4 block valid 14.5% | M3R Ca ctr inactive | M3R basal Ca ctr 39.5%
